Published values from different studies.
Each line is one published result; the experiments were not run side by side.
ADRA1B: Alpha-1B adrenergic receptor (ADRA1B, Homo sapiens, UniProt P35368)
PPARA: Peroxisome proliferator-activated receptor alpha (PPARA, Homo sapiens, UniProt Q07869)
CASP1: Caspase-1 (CASP1, Homo sapiens, UniProt P29466)

target | assay | setting | Ki | Structure (SMILES)
Prolyl endopeptidase (PREP, Homo sapiens, UniProt P48147) | enzyme activity, inhibitor, fluorescence | – | 1.6 nM | CC(=O)N[C@@H](CCCNC(=N)N)C(=O)NCC(=O)NCC(=O)N1CCC[C@H]1B(O)O
D(2) dopamine receptor (Drd2, Rattus norvegicus, UniProt P61169) | ligand displacement, radioligand | cell membranes | 1380 nM | Cc1cccc(C(=O)NCN2CCN(c3ccccc3C#N)CC2)c1
ADRA1B | ligand displacement, radioligand | – | 2540 nM | O=C1c2ccccc2CCCN1CCCCN1CCN(c2ccccn2)CC1
PPARA | ligand displacement, TR-FRET | – | 11200 nM | Cc1c(C)n(Cc2ccc(-c3ccccc3C(=O)O)cc2)c2ccc(C(=O)N[C@@H](C)c3ccc([N+](=O)[O-])cc3)cc12
ADRA1B | ligand displacement, radioligand | – | 649 nM | O=C1c2ccccc2CCN1CCCCN1CCN(c2cccc(Cl)c2Cl)CC1
Insulin-degrading enzyme (IDE, Homo sapiens, UniProt P14735) | enzyme activity, inhibitor, fluorescence | – | 77000 nM | O=S(=O)(Nc1ccc[nH]c1=S)c1cccs1
Neuroendocrine convertase 2 (Homo sapiens, UniProt P16519) | enzyme activity, inhibitor | – | 1600 nM | CC(=O)N[C@@H](CC(C)C)C(=O)N[C@@H](CC(C)C)C(=O)N[C@@H](CCCN=C(N)N)C(=O)N[C@H](C(=O)N[C@@H](CCCCN)C(=O)N[C@@H](CCCN=C(N)N)C(N)=O)C(C)C
ADRA1B | ligand displacement, radioligand | – | 1380 nM | O=C1c2ccccc2CCN1CCCCN1CCN(c2ccccn2)CC1
CASP1 | enzyme activity, inhibitor, fluorescence | – | > 300000 nM | O=c1c(O)c(-c2ccc(O)c(O)c2)oc2cc(O)cc(O)c12
PPARA | ligand displacement, TR-FRET | – | 19700 nM | O=C(O)c1c(Sc2ccccc2)c2cc(Cl)ccc2n1Cc1ccc(Cl)cc1
CASP1 | enzyme activity, inhibitor, fluorescence | – | > 300000 nM | O=c1c(O)c(-c2ccc(O)cc2)oc2cc(O)cc(O)c12
Histone deacetylase 3 (HDAC3, Homo sapiens, UniProt O15379) | enzyme activity, inhibitor | – | 273 nM | CCCC[C@H](NC(=O)C1CN(C)C1)c1ncc(-c2cc3ccccc3nc2OC)[nH]1
Bcl-2-related protein A1 (Homo sapiens, UniProt Q16548) | ligand displacement, FP | pH 7.8 | 8 nM | CC[C@H](C)[C@H](NC(=O)[C@H](CCCNC(=N)N)NC(=O)[C@H](CCCNC(=N)N)NC(=O)[C@H](CC(C)C)NC(=O)CNC(=O)[C@H](CCC(N)=O)NC(=O)[C@H](C)NC(=O)[C@@H](NC(=O)[C@H](Cc1c[nH]c2ccccc12)NC(=O)[C@@H](NC(=O)[C@H](CCC(=O)O)NC(=O)[C@@H]1CCCN1C(=O)[C@H](CCCNC(=N)N)NC(C)=O)[C@@H](C)CC)[C@@H](C)CC)C(=O)NCC(=O)N[C@@H](CC(=O)O)C(=O)N[C@H](C(=O)N[C@@H](Cc1c[nH]c2ccccc12)C(=O)N[C@@H](CC(N)=O)C(=O)N[C@@H](C)C(=O)N[C@@H](Cc1ccc(O)cc1)C(=O)N[C@@H](Cc1ccc(O)cc1)C(=O)N[C@@H](C)C(=O)N[C@@H](CCCNC(=N)N)C(N)=O)[C@@H](C)O
